SR-BI DiI-HDL act: SR-BI HDL lipid transfer activation; CHO ldlA[mSR-BI] cells, DiI-HDL uptake fluorescence, 3 h; 100 = double the neutral-control signal; activation, % at 12.5 µM; 320,000 tested, 0.096% active; AID 504775;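 active means mean replicate activation of at least 60% and every replicate at or above 60%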;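 further: 0% = median plate neutral-control signal and 100% = twice that signal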
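Material: SR-BI-overexpressing, LDLR-lacking CHO cells; schedule: compound exposure 3 h, 37 °C; reagent: DiI-labelled HDL at 10 µg/mL final; technique: bottom-read fluorescence, 550/595 nm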
PKA-R2B activ: activates the human PKA-R2B holoenzyme complex. P22694+P31323. PKA-R2B holoenzyme dissociation, Cy5-IP20 fluorescence polarization; R2B truncated from residue 108, S112A mutant; 0% DMSO only, 100% 113 µM cGMP. activation, % at 11.4 µM. 340,000 tested, 0.079% active. AID 504700;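 active means activation above a cutoff set at the mean over all compounds plus 3 SD, cut at about 18% in these data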;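 further: higher means more holoenzyme dissociation and a rise in polarization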
Target sequence (P31323 whole entry, looked up, other chains not shown, the tested form may be a part): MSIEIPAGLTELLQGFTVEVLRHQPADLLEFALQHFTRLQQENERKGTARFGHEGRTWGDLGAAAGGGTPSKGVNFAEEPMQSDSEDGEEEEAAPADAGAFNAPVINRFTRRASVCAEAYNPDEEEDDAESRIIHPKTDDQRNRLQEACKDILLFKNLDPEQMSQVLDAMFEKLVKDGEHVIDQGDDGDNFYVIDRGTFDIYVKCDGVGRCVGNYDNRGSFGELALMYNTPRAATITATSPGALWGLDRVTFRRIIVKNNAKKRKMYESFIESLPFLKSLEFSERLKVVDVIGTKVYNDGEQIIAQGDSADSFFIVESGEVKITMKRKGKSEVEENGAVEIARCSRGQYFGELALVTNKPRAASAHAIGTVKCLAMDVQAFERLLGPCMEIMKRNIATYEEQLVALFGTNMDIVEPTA
SR-BI DiI inh: blocks mouse SR-BI lipid uptake from DiI-HDL | Q61009 | ldlA[mSR-BI] CHO cells, DiI-HDL uptake fluorescence, 3 h | inhibition, % at 12.5 µM | 320,000 tested, 0.96% active;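 active means mean replicate inhibition of at least 70% and a set share of replicates each scoring 70 or more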;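 further: 0% = median of neutral control wells and 100% = median of positive control wells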
CDK5 p35 inh: CDK5/p35 (human) kinase inhibition; AID 488839; Recombinant CDK5/p35, ADP-Glo luminescence, 60 min; inhibition, % at 10 µM; Q00535+Q15078; 330,000 tested, 0.01% active;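 active means highest replicate inhibition of at least 50% and at least 75% of replicates reaching 50%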;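 further: plate controls were DMSO neutral control for no effect and GW8510 at 10 µM for full effect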
dFosB activator: mouse delta FosB homodimer activation | P13346 | purified delta FosB, TAMRA-CDK5 oligo fluorescence polarization; percent of positive-control signal above neutral wells | activation, % at 25 µM | 340,000 tested, 0.99% active;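 active means mean activation above about 17%, with every replicate also reaching it, limit read from the data, passing the limit was not always enough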
PKA-R1A activ: activators of PKA-R1A complex. P00514+P68181. 340,000 tested, 0.083% active. activation, % at 11.4 µM. PKA-R1A dissociation, Cy5-IP20 fluorescence polarization; scaled: DMSO 0%, 113 µM cGMP 100%;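 active means percent activation above the mean of all tested compounds plus 3 SD, cut at about 19% in these data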;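 further: higher means more PKAc released from R1A so a rise in polarization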
* marks the source's active call; other numbers are inactive results; ? = inconclusive; . = no result given. A selection: hits, their analogues and other compounds. The true share with any hit is near 2.1%.

SMILES	SR-BI DiI-HDL act	PKA-R2B activ	SR-BI DiI inh	CDK5 p35 inh	dFosB activator	PKA-R1A activ
COc1ccc(-c2nc(-c3ccc(NC(=O)c4ccc(Br)o4)cc3)no2)cc1OC	-78.5	-10.5	78.5*	0.6	12.2	-6.4
COc1ccc(N(CC(=O)N2CCc3ccccc3C2)S(C)(=O)=O)cc1Cl	-14.1	-2.1	14.1	1.1	-8.6	4.3
Oc1c(Cl)cc(Cl)cc1/C=N/NC(=S)NC1CC2C=CC1C2 (stereo not drawn)	-98.2	-9.3	98.2*	1.1	-10.7	-14.5
Cc1ccc(NC(=O)c2ncn(CCCN(CCCn3cnc(C(=O)Nc4ccc(C)c(C)c4)n3)Cc3ccc4[nH]ccc4c3)n2)cc1C	-18.5	-10.9	18.5	-0.2	77.0*	0.6
COc1ccc(C=CC(=O)c2ccc(OCc3ccccc3)c(OC)c2)cc1OC	.	-5.2	.	.	.	0.9
O=C(O)c1ccc(-n2nc(C(F)(F)F)c3c2CCCC3)cc1	13.5	2.1	-13.5	0.3	3.5	-6.2
CC(C)(C)c1cc(CCC(=O)NNC(=S)NC(=O)c2ccccc2)cc(C(C)(C)C)c1O	-70.7	4.1	70.7*	2.9	-13.4	1.7
COc1ccc(/C=C2\SC(=S)N(CCC(=O)NCCc3ccc(O)cc3)C2=O)cc1	-2.7	2.1	2.7	1.5	38.4*	-14.6
O=C(COc1ccc(Br)cc1)N1CCN(c2ncccn2)CC1	19.6	-1.1	-19.6	1.7	-6.1	-1.0
COc1ccccc1CNC(=O)C(NS(=O)(=O)c1ccc2c(c1)OCCO2)C(C)C (stereo not drawn)	7.0	-2.4	-7.0	-1.6	28.2*	-16.3
O=C1Nc2ccc(Br)cc2/C1=N\N=C\C1=C(N2CCOCC2)C(=C/c2ccccc2)/CC1	-100.0	-13.1	100.0*	1.1	-2.3	-7.2
O=C(N/N=C/c1cc(Cl)cc([N+](=O)[O-])c1O)c1ccc2c(c1)OCO2	-124.4	-3.1	124.4*	2.5	-6.0	1.8
O=C(NC1CCCC1)c1ccc(Cn2c(=O)[nH]c3ccsc3c2=O)cc1	.	1.1	.	-0.4	-4.8	1.7
COc1ccc(Nc2nnc(-c3ccc(N4CCOCC4)c([N+](=O)[O-])c3)c3ccccc23)cc1	-78.6	-8.3	78.6*	-1.4	5.4	2.5
CCN1CCN(c2nc3c(C)cccn3c(=O)c2/C=C(\C#N)S(=O)(=O)c2ccc(C)cc2)CC1	32.0	10.7	-32.0	-0.6	0.3	0.9
O=C(Nc1nc2c(cc3c4c(cccc42)CC3)s1)c1ccccc1Cl	-76.0	-1.5	76.0*	-0.2	-11.9	5.9
CCc1ccc(S(=O)(=O)NCc2csc(C)n2)cc1	.	16.6	.	0.4	-1.9	2.0
COc1ccc(CC(=O)Nc2ccc(-c3cn4ccc(C)cc4n3)cc2)cc1	-82.7	-6.4	82.7*	-1.2	-5.7	-2.7
CC1(C)CC2(CC(c3cccs3)c3cc(Cl)c(O)cc3O2)NC(=S)N1 (stereo not drawn)	-89.9	1.9	89.9*	-1.0	-3.3	-5.9
COc1ccc2nc(NC(=O)C3CCCN(S(=O)(=O)c4cccc5nonc45)C3)sc2c1 (stereo not drawn)	-54.9	-6.8	54.9	-0.9	4.8	-8.4
Cc1cc(/C=N/Nc2ccc([N+](=O)[O-])cn2)c(C)n1-c1ccccc1	-17.7	-8.7	17.7	0.4	22.1*	-14.5
CCN1C[C@@H]2[C@@H]3C(=O)N(C)C(=O)[C@@H]3[C@](C)(C(=O)OC)N2C1=NC	2.7	-1.0	-2.7	1.1	9.3	-0.7
O=C(COc1ccc2c3c(c(=O)oc2c1)CCCC3)NCc1ccccn1	1.8	3.1	-1.8	2.4	-13.3	-6.5
Cc1cccc(NC(=O)CSc2nnc([C@H](C)NC(=O)OC(C)(C)C)o2)c1C	-38.6	-1.7	38.6	-2.2	-8.7	-2.9
COc1ccc(-c2csc(NC(=O)CCn3cnc4ccccc4c3=O)n2)cc1OC	-75.3	-8.2	75.3*	-0.9	?	8.5
SMILES	SR-BI DiI-HDL act	PKA-R2B activ	SR-BI DiI inh	CDK5 p35 inh	dFosB activator	PKA-R1A activ
O=C(COC(=O)c1cc(Br)ccc1O)NNC(=O)c1cccs1	0.8	-7.1	-0.8	0.3	29.2*	5.6
CC1CCc2c(sc(NC(=O)c3cccn3C)c2C(N)=O)C1 (stereo not drawn)	-81.3	-20.6	81.3*	-6.1	-9.0	-5.9
O=C(COC(=O)C1CC(=O)N(CCc2ccccc2)C1)c1ccc[nH]1 (stereo not drawn)	8.8	-1.4	-8.8	2.4	2.3	4.8
N#CCCn1cc(/C=N/NC(N)=S)c(-c2ccccc2)n1	-79.0	2.3	79.0*	2.9	0.3	-3.4
CCCCN(C(=O)c1cccc(S(=O)(=O)N2CCCC2)c1)c1c(N)n(CCC)c(=O)[nH]c1=O	70.1*	-8.8	-70.1	-1.7	7.7	-0.7
CCOC(=O)CSc1nc(=O)n2cccc(C)c2n1	9.7	.	-9.8	0.7	-2.4	.
CN(C(=O)COC(=O)c1ccc(Cl)cc1N)C1CCCCC1	-15.8	-7.1	15.8	-0.2	-7.6	2.8
COc1cc(/C=N/NC(=O)c2cc3ccccc3cc2O)ccc1OCCN1CCCCC1	-77.4	-9.8	77.4*	-1.8	78.6*	-4.3
COc1ccc(Cn2c(SCc3ccc(C)cc3)nc3cc(OC)c(OC)cc3c2=N)cc1Cl	0.2	0.2	-0.2	2.5	58.8*	5.3
CN(CC(=O)Nc1cccc(F)c1)C(=O)CN1C(=O)NC2(CCCC2)C1=O	9.9	-1.1	-9.9	-0.5	-5.0	-3.9
Cc1n[nH]c2ccc([N+](=O)[O-])cc2c1=O	.	-2.2	.	.	.	1.8
COc1ccc(-c2csc(Nc3ncccc3C)n2)cc1	-16.6	3.6	16.6	0.4	-7.0	8.0
CCN(CC(=O)Nc1ccc(NC(C)=O)cc1)C(=O)C1COc2ccccc2O1 (stereo not drawn)	-17.5	-2.9	17.5	0.9	-7.3	0.9
COc1ccccc1CN1C(=O)[C@@H]2Cc3c([nH]c4ccccc34)C(C)(C)N2C1=O	-76.2	-1.8	76.2*	-0.2	0.5	2.6
Cc1ccc(CNC(=O)Cn2cnc(S(=O)(=O)N3CCC(C)CC3)c2)o1	7.7	-7.2	-7.7	-0.6	-1.0	-4.2
COc1ccc(-c2[nH]n(-c3ccc([N+](=O)[O-])cc3)c(=O)c2C=NCc2ccccc2)cc1	-87.4	-11.6	87.4*	-0.3	-1.2	3.0
O=C(CN1CCN(Cc2ccc(Cl)cc2)CC1)N1CCc2ccccc21	-4.2	-5.4	4.2	-1.0	-10.5	-5.6
Cc1c(Cl)cccc1N1C(=O)CC(N(O)c2ccccc2)C1=O (stereo not drawn)	217.9*	8.8	-217.9	0.9	-1.5	3.0
O/N=C/c1ccc2ccccc2n1	81.6*	8.1	-81.6	-1.7	-4.5	-8.3
O=C(N/N=C/c1cc2c(cc1Cl)OCO2)c1cccc(Br)c1	-80.7	7.3	80.7*	0.2	-12.5	-0.5

Screens (PubChem)
